Assay results: PMC5164959 (Biochemical pharmacology, 2016)
Values joined by “and” are separate entries in the source; they are usually repeats but may differ in a detail not shown here. Equal entries are not always repeated.

Legend:
[1] = tested on: PKC; test: PKC activation: phosphorylation of PKC substrates by western blot in HeLa cells; format: cell-based, human
Method in brief: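 HeLa cells were grown in DMEM with 5% FBS and treated 30 min with 4 or 40 μM test compound or 100 nM PMA, with or without 1 h pretreatment with 500 nM bisindolylmaleimide II. In separate runs, a 5-HT2AR agonist (10 μM, 6 h) was given with or without 40 μM antagonist. Lysates (50 μg) were immunoblotted for phospho-(Ser) PKC substrates; four independent experiments were quantified.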

[2] = tested on: 5-HTRs; test: Agonist functional assays at 5 serotonin receptors; format: cell-based; settings: 5 receptors where low Ki values were observed; data not shown
[3] = biological target: T1, 5-HT1D (Homo sapiens, UniProt P28221); test: Antagonist functional assay; format: cell-based; settings: read-out: Percent Inhibition of Agonist Response 5-HT1D
Method in brief: (§1)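 Run by the NIMH PDSP as cell-based antagonist-mode functional assays. Test compounds were applied at 10 μM. The read-out was percent inhibition of the response to an EC90 concentration of a reference agonist; that concentration was determined empirically for each receptor.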

[4] = biological target: T2, 5-HT7 (Homo sapiens, UniProt P34969); test: Radioligand competition binding assay
Method in brief: (§2)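 Run by the NIMH PDSP as radioligand competition binding assays. The primary screen used 10 μM test compound and reported mean percent inhibition of radioligand binding (n=4); above 50% counted as significant. At those receptors, IC50 values came from non-linear regression of competition binding isotherms and were converted to Ki with the Cheng-Prusoff equation.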

[5] = biological target: T3, 5-HT2A (Homo sapiens, UniProt P28223); test: Antagonist functional assay; format: cell-based; settings: read-out: Percent Inhibition of Agonist Response 5-HT2A
Method in brief: as §1

[6] = biological target: 5-HT6 (Homo sapiens, UniProt P50406); test: Radioligand competition binding assay
Method in brief: as §2

[7] = biological target: T4, 5-HT2C (Homo sapiens, UniProt P28335); test: Radioligand competition binding assay
T4 sequence (P28335 33-458): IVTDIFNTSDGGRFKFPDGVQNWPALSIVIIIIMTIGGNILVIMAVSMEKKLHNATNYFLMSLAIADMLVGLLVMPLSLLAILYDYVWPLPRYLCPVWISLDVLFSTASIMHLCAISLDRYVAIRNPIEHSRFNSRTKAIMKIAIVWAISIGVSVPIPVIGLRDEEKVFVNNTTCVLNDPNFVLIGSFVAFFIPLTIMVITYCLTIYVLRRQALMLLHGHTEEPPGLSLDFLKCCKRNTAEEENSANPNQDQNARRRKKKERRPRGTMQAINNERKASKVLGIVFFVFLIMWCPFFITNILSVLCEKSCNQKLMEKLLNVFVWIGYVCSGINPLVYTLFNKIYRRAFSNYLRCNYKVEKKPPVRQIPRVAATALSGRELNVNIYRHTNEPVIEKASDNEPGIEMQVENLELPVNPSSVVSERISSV

[8] = biological target: T5, 5-HT2B (Homo sapiens, UniProt P41595); test: Radioligand competition binding assay
[9] = biological target: T3, 5-HT2A; test: Radioligand competition binding assay
[10] = biological target: T2, 5-HT7; test: Antagonist functional assay; format: cell-based; settings: read-out: Percent Inhibition of Agonist Response 5-HT7
Method in brief: as §1

[11] = biological target: 5-HT5A (Homo sapiens, UniProt P47898); test: Radioligand competition binding assay
Method in brief: as §2

[12] = biological target: T5, 5-HT2B; test: Antagonist functional assay; format: cell-based; settings: read-out: Percent Inhibition of Agonist Response 5-HT2B
Method in brief: as §1

[13] = biological target: T4, 5-HT2C; test: Antagonist functional assay; format: cell-based; settings: read-out: Percent Inhibition of Agonist Response 5-HT2C
Method in brief: as §1

[14] = biological target: 5-HT1B (Homo sapiens, UniProt P28222); test: Radioligand competition binding assay; settings: read-out: Percent Inhibition of Binding 5-HT1B
Method in brief: as §2

[15] = biological target: 5-HT3 (Homo sapiens, UniProt P46098); test: Radioligand competition binding assay; settings: read-out: Percent Inhibition of Binding 5-HT3
Method in brief: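 Run by the NIMH PDSP as a radioligand competition binding primary screen. Test compounds were applied at 10 μM, and the read-out was mean percent inhibition of radioligand binding (n=4).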

[16] = biological target: T6, 5-HT1A (Homo sapiens, UniProt P08908); test: Radioligand competition binding assay
T6 sequence (P08908 1-422): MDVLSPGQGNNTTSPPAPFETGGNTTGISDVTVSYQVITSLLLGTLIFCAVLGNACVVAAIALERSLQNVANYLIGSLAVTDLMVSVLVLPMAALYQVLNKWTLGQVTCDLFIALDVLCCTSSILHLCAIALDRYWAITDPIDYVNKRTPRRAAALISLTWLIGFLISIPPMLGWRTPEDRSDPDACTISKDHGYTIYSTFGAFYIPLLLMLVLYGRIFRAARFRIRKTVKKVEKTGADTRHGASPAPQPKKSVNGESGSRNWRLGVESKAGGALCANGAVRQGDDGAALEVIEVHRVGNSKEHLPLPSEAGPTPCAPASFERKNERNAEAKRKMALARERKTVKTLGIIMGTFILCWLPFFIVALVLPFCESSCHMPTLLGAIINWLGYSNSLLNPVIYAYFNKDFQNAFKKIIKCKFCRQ

[17] = biological target: T1, 5-HT1D; test: Radioligand competition binding assay
Method in brief: as §2

[18] = tested on: PKC; test: PKC activation: phosphorylation of PKC substrates by western blot in U87 cells; format: cell-based, human; settings: treatment for 30 min
Method in brief: (§3)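 Glioblastoma cells were treated 30 min with 4 or 40 μM test compound or 100 nM PMA, with or without 1 h pretreatment with 500 nM bisindolylmaleimide II. Cleared Triton lysates (50 μg) were run on 8.75% SDS-PAGE and probed with phospho-(Ser) PKC substrate antibody, detected by alkaline phosphatase chemiluminescence. Three independent experiments were quantified.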

[19] = cited from earlier work
[20] = biological target: DGKδ (Homo sapiens, UniProt Q16760); test: Kinase assay with HEK 293T cell homogenate over-expressing DGKδ; format: biochemical; settings: 20 μM inhibitor, dioleoyl DAG liposomes
Method in brief: (§4)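 Reactions without CaCl2 contained 5 μg homogenate, 2 mM liposomes (10 mol% dioleoyl DAG, 40 mol% PS, 50 mol% PC), buffer B, 1 mM DTT and [γ32P]-ATP, 20 min at 30°C. Test compound was added from DMSO. Extracted 32P-lipid was counted, GFP-lysate normalized, and expressed as percent of DMSO control.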

[21] = biological target: DGKβ (Rattus norvegicus, UniProt P49621); test: Kinase assay with HEK 293T cell homogenate over-expressing DGKβ; format: biochemical; settings: 20 μM inhibitor, dioleoyl DAG liposomes
Method in brief: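 Reactions contained 5 μg homogenate, 2 mM liposomes (10 mol% dioleoyl DAG, 40 mol% PS, 50 mol% PC), buffer B, 1 mM DTT, 1 mM CaCl2 and [γ32P]-ATP, 20 min at 30°C. Test compound was added from DMSO. Organic-phase 32P was counted and expressed as percent of DMSO control after subtracting the GFP-lysate background.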

[22] = biological target: DGKι (Homo sapiens, UniProt O75912); test: Kinase assay with HEK 293T cell homogenate over-expressing DGKι; format: biochemical
[23] = biological target: DGKθ (Homo sapiens, UniProt P52824); test: Kinase assay with HEK 293T cell homogenate over-expressing DGKθ; format: biochemical; settings: 20 μM inhibitor, dioleoyl DAG liposomes
Method in brief: as §4

[24] = tested on: PKC; test: PKC activation: phosphorylation of PKC substrates by western blot in U251 cells; format: cell-based, human; settings: treatment for 30 min
Method in brief: as §3

[25] = biological target: T7, DGKα (Rattus norvegicus, UniProt P51556); test: Kinase assay with purified DGKα and PC:DAG:PS liposomes; format: biochemical; settings: for Vmax (ATP): ATP-dependent activity, 5 mol% DAG; for Vmax (DAG): DAG-dependent activity, 1 mM ATP; for Decrease of Vmax of purified DGKα: 0.5 mol% drug
Method in brief: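 Rat FLAG-DGKα was expressed in HeLa cells by adenovirus (72 h) and purified on FLAG M2 beads. Reactions contained buffer B (MOPS pH 7.5), 1 mM CaCl2, 1 mM DTT and 4.75 mM PC:PS:DAG liposomes (5 mol% DAG), with test compound built into the liposomes at 0.5 or 2.0 mol% or added from DMSO. Reactions with [γ32P]-ATP ran 15 min at 25°C. Km and Vmax came from Michaelis-Menten non-linear regression.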

[26] = biological target: T7, DGKα; test: Kinase assay with HEK 293T cell homogenate over-expressing DGKα; format: biochemical
Method in brief: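 Each reaction held 5 μg homogenate protein, 2 mM extruded PC:PS:DAG liposomes (10 mol% dioleoyl, dioctanoyl or stearoyl-arachidonoyl DAG), buffer B, 1 mM DTT, 1 mM CaCl2 and 1 mM [γ32P]-ATP, run 20 min at 30°C. Test compounds came from DMSO stocks. 32P-PA was counted, normalized to GFP lysate and to DMSO control; IC50 from log[inhibitor] versus normalized response.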

T7 sequence (P51556 whole entry): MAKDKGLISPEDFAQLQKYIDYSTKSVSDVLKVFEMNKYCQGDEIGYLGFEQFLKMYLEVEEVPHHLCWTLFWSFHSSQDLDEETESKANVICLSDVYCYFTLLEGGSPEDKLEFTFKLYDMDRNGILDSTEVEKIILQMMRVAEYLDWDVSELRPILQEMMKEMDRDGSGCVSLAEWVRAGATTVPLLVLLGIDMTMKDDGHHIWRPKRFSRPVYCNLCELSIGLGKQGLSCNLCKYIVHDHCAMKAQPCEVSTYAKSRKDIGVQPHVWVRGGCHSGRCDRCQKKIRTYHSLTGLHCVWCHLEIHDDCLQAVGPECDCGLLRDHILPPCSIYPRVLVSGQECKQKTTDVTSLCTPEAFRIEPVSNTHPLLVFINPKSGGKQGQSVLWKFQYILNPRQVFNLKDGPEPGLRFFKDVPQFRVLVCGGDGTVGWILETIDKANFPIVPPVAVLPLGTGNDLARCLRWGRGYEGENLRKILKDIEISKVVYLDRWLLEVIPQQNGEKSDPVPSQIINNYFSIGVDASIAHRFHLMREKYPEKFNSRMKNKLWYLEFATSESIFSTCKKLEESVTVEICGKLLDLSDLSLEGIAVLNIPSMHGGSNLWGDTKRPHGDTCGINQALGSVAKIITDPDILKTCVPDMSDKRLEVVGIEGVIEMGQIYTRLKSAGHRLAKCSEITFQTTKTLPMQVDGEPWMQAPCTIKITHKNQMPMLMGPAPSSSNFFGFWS
T1 sequence (P28221 whole entry, species assumed): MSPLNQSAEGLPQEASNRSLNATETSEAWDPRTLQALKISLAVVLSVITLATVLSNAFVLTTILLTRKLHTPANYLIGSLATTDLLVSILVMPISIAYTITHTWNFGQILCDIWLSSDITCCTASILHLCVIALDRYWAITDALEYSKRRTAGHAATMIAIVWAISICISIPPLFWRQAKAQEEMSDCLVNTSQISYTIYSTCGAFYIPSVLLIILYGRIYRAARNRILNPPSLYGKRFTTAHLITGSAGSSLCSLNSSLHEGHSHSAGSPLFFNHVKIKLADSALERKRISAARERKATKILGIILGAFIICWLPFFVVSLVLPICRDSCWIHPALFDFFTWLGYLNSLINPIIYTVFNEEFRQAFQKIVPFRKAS
T5 sequence (P41595 whole entry, species assumed): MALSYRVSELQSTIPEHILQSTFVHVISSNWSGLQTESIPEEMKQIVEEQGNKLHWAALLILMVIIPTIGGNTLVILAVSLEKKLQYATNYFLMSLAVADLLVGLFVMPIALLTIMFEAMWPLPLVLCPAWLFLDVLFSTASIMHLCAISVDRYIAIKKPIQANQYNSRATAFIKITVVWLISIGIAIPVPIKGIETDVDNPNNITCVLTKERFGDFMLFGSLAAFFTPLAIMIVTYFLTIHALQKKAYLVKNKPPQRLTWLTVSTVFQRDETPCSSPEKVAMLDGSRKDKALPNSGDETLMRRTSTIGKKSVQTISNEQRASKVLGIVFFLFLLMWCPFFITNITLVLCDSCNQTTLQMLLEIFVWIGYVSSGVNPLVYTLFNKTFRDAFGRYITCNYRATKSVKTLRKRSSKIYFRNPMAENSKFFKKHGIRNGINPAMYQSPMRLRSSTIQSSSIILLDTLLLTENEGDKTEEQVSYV
T3 sequence (P28223 whole entry, species assumed): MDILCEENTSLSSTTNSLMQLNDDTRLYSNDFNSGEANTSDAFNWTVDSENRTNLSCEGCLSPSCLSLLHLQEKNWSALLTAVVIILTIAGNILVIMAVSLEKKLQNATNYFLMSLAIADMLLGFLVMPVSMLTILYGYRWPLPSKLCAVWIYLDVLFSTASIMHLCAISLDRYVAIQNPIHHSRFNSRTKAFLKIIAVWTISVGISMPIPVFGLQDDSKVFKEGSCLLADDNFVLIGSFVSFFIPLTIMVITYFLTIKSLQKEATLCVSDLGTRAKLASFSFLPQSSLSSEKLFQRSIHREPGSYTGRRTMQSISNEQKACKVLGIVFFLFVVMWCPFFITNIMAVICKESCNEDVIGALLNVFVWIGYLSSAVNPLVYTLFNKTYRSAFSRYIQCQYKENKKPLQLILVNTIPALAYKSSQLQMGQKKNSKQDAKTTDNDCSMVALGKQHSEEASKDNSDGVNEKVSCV
T2 sequence (P34969 whole entry, species assumed): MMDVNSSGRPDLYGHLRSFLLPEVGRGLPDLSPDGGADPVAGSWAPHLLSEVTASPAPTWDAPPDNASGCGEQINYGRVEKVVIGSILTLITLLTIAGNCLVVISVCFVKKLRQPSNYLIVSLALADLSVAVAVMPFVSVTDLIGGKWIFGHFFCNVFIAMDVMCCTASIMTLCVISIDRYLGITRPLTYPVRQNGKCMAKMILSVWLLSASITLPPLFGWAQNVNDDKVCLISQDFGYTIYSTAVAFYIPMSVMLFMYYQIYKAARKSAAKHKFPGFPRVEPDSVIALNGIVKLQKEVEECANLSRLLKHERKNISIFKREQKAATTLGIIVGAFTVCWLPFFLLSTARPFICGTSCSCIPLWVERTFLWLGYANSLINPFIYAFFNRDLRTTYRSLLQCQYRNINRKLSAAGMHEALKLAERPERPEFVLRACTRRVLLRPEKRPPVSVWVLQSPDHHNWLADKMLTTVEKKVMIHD
Chain of DGKι (O75912 1-1065 isoform O75912-1): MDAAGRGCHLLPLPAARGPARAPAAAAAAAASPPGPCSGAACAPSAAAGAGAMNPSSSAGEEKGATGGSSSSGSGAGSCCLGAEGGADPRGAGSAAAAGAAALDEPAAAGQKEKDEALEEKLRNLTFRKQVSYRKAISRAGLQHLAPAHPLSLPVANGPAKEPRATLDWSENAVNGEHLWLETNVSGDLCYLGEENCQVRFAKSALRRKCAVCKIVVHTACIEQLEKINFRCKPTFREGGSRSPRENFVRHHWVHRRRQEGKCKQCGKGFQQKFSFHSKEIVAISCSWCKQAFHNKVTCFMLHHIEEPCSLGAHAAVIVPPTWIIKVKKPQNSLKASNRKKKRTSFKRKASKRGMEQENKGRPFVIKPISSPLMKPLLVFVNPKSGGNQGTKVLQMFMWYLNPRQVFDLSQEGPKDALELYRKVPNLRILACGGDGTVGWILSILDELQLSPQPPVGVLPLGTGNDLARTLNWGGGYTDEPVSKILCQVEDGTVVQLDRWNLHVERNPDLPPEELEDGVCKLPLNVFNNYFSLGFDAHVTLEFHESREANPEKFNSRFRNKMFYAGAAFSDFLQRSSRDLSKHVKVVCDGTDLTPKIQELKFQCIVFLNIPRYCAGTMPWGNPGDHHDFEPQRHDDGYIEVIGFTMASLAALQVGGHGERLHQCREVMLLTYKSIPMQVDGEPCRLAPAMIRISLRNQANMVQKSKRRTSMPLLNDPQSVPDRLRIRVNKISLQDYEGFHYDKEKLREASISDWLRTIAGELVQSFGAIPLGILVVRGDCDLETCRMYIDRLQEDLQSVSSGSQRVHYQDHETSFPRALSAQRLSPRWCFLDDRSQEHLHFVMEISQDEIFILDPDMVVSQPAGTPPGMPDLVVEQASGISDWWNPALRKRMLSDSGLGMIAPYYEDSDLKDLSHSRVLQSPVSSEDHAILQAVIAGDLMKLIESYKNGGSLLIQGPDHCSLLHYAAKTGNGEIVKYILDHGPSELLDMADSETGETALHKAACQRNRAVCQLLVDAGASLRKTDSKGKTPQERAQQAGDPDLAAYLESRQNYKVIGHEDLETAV
Chain of 5-HT5A (P47898 whole entry, species assumed): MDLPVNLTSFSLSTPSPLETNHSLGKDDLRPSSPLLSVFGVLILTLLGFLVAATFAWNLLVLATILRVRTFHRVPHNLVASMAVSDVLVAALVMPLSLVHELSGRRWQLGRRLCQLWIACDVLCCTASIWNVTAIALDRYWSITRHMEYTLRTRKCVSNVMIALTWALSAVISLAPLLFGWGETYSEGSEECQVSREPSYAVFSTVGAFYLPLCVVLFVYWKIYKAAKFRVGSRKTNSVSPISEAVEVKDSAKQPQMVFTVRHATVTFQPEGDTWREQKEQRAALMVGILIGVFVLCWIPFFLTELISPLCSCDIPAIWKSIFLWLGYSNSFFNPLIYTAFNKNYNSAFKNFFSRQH
Chain of 5-HT6 (P50406 whole entry, species assumed): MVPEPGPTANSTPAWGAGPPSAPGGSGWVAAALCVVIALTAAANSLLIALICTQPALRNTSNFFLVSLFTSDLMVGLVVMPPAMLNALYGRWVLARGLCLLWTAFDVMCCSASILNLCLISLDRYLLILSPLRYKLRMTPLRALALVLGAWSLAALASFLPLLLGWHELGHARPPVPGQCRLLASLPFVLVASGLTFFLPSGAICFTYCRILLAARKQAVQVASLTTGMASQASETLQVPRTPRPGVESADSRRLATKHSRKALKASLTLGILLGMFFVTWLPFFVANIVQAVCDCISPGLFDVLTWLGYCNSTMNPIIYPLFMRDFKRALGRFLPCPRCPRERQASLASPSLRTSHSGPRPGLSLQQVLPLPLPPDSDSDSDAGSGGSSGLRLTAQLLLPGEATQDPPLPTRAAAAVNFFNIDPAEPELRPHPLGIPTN
Chain of 5-HT1B (P28222 whole entry, species assumed): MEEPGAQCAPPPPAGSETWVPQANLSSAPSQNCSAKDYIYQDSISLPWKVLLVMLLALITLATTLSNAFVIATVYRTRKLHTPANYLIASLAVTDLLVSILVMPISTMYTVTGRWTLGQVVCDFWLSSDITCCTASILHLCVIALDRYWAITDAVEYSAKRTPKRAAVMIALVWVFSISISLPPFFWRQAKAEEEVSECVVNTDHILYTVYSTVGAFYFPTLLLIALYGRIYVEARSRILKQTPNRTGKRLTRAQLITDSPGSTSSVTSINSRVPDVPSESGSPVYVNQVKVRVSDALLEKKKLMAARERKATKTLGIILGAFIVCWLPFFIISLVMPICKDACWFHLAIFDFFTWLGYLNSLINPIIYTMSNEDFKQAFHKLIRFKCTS

Structure (SMILES): COc1cc(Br)c(OC)c2c1[C@H](CN)C2 [TCB-2]
- PKC activity ([1]; 10 μM TCB-2 for 6 h): significant elevation of PKC activity

Structure (SMILES): O=c1c2ccccc2[nH]c(=S)n1CCN1CCC(=C(c2ccc(F)cc2)c2ccc(F)cc2)CC1 [R59949, 3-[2-(4-[bis-(4-fluorophenyl)methylene]-1-piperidinyl)ethyl]-2,3-dihydro-2-thioxo-4(1H)quinazolinone]
- Agonist activity at 5-HTRs [2]: very low to no activity
- inhibition at 10 µM [3]: 136%
- Ki [4]: 681 nM
- inhibition at 10 µM ([4]; read-out: Percent Inhibition of Binding 5-HT7): 82.8%
- inhibition at 10 µM [5]: 101%
- Ki [6]: 3.07 µM
- inhibition at 10 µM ([6]; read-out: Percent Inhibition of Binding 5-HT6): 71.8%
- Ki [7]: 46 nM
- inhibition at 10 µM ([7]; read-out: Percent Inhibition of Binding 5-HT2C): 72.2%
- Ki [8]: 80 nM
- inhibition at 10 µM ([8]; read-out: Percent Inhibition of Binding 5-HT2B): 96.9%
- Ki [9]: 9.2 nM
- inhibition at 10 µM ([9]; read-out: Percent Inhibition of Binding 5-HT2A): 94.2%
- inhibition at 10 µM [10]: 32.9%
- Ki [11]: 3.25 µM
- inhibition at 10 µM ([11]; read-out: Percent Inhibition of Binding 5-HT5A): 71.6%
- inhibition at 10 µM [12]: 99.4%
- inhibition at 10 µM [13]: 28.1%
- inhibition at 10 µM [14]: 20.3%
- inhibition at 10 µM [15]: 0.7%
- Ki [16]: 2000 nM
- inhibition at 10 µM ([16]; read-out: Percent Inhibition of Binding 5-HT1A): 61.1%
- Ki [17]: 64.5 nM
- inhibition at 10 µM ([17]; read-out: Percent Inhibition of Binding 5-HT1D): 76.7%

Structure (SMILES): Cc1nc2sccn2c(=O)c1CCN1CCC(=C(c2ccc(F)cc2)c2ccc(F)cc2)CC1 [ritanserin]
- Activation of PKC [18]: activate PKC
- Adverse side effects [19]: few adverse side effects
- Oral bioavailability [19]: orally bioavailable
- half-life ([19]; in humans): approximately 40 hours
- Activity of DGKδ, percent of control [20]: not detectably inhibited
- Activity of DGKβ, percent of control [21]: not detectably inhibited
- Activity of DGKι, percent of control ([22]; 20 μM inhibitor, dioleoyl DAG liposomes, cell homogenate): not detectably inhibited
- IC50 ([22]; IC50 for DGKι, cell homogenate, 1 mM ATP, 10 mol% DAG): 55 to 65 µM and ~60 µM
- IC50 for DGKι relative to IC50 for DGKα ([22]; fold higher than IC50 for DGKα): 2–3 fold
- Activity of DGKθ, percent of control [23]: not detectably inhibited
- Increase in phosphorylation of PKC downstream targets ([1]; 40 μM, 30 min): about 2.5 fold
- Activation of PKC [24]: not in U251 cells
- Vmax (ATP) ([25]; 0.5 mol% drug in liposomes): 20 ± 1 nmol/min/mg
- Vmax (DAG) ([25]; 0.5 mol% drug in liposomes): 17 ± 2 nmol/min/mg
- Decrease of Vmax of purified DGKα ([25]; in the context of ATP): greater than 50%
- Decrease of Vmax of purified DGKα ([25]; in the context of DAG): greater than 50%
- Vmax (ATP) ([25]; 2.0 mol% drug in liposomes): 12 ± 0.01 ^† nmol/min/mg
- Vmax (DAG) ([25]; 2.0 mol% drug in liposomes): 11 ± 2 nmol/min/mg
- IC50 [26]: ~15 µM
- Activity of DGKα, percent of control ([26]; 20 μM inhibitor, liposomes with dioleoyl DAG, cell homogenate): decreased by about half
- Potency against DGKα with other DAG species ([26]; 20 μM, liposomes containing dioctanoyl or stearoyl arachidonoyl DAG): similarly potent

Structure (SMILES): CCCCCCCCCCCCCC(=O)O[C@@H]1[C@@H](C)[C@@]2(O)[C@@H](C=C(CO)C[C@]3(O)C(=O)C(C)=C[C@@H]23)[C@@H]2C(C)(C)[C@]12OC(C)=O [PMA, Phorbol 12-myristate 13-acetate]
- Increase in phosphorylation of PKC downstream targets ([1]; 100 nM PMA, 30 min): greater than 3 fold

Structure (SMILES): CN1CCCC1CCn1cc(C2=C(c3c[nH]c4ccccc34)C(=O)NC2=O)c2ccccc21 (centres unmarked) [bis, bisindolylmaleimide II]
- Change in basal PKC activity ([1]; 500 nM bis alone for 1 h): did not see any changes in basal PKC activity

Structure (SMILES): O=C(c1ccc(F)cc1)C1CCN(CCn2c(=O)[nH]c3ccccc3c2=O)CC1 [ketanserin]
- Activation of PKC [18]: does not activate PKC
- Effect on TCB-2-induced PKC activation ([1]; 40 μM ketanserin co-treatment with 10 μM TCB-2 for 6 h): inhibited the ability of TCB-2 to activate PKC
- Activation of PKC ([1]; 40 μM ketanserin, 30 min): no activation of PKC was observed
- Activation of PKC [24]: does not activate PKC
- IC50 [25]: 264 µM
